# Tests used:
# Glutamate NMDA receptor [1] = test: Inhibition of [3H]MK-801 binding to a N-methyl-D-aspartate glutamate receptor in glycine-sensitive rat cortical membranes.; format: cell membranes, Membrane
# Summary of the method: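 Well-washed rat cortical membranes were given an added freeze/thaw step. [³H]MK-801 (2.5 nM) binding was run with 1 μM glutamate and 0.2 μM glycine for 2 h at 27 °C, then stopped by filtration. Nonspecific binding was defined with 0.5 μM MK-801. Values are IC50.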
# Glutamate NMDA receptor [2] = test: Ability to displace strychnine-insensitive [3H]glycine binding to N-methyl-D-aspartate glutamate receptor of rat cortical membranes.
# Summary of the method: (§1)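 Rat cortical membranes were prepared by a freeze/thaw Triton extraction. Incubation used [³H]glycine with 25 μg membrane fragments on ice for 1 h, ended by rapid filtration through GF/B filters. Nonspecific binding was defined with 100 μM D-serine.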
# [3] = target: T1, Glutamate receptor ionotropic, NMDA 1 (Rattus norvegicus, UniProt P35439); test: Ability to displace strychnine-insensitive [3H]glycine binding to rat cortical membranes.; summary of the method: as §1
# [4] = target: T1, Glutamate receptor ionotropic, NMDA 1; test: Inhibition of [3H]-MK-801 binding to a N-methyl-D-aspartic acid(NMDA) receptor in glycine-sensitive rat cortical membranes.; format: cell membranes, Membrane
SMILES,IC50 (Glutamate NMDA receptor [1]) [µM],Ki (Glutamate NMDA receptor [2]) [µM],Ki [3] [µM],IC50 [4] [µM]
Oc1nc2cc(Cl)cc(Cl)c2c(O)c1-c1ccccc1,0.22,0.057,–,–
Oc1ccc(-c2c(O)nc3cc(Cl)cc(Cl)c3c2O)cc1,0.11,0.013,–,–
Nc1ccc(-c2c(O)nc3cc(Cl)cc(Cl)c3c2O)cc1,–,–,0.018,0.21
O=c1[nH]c2cc(Cl)cc(Cl)c2c(O)c1-c1ccc([N+](=O)[O-])cc1,–,–,0.86,–
O=c1[nH]c2ccccc2c(O)c1-c1ccccc1,–,–,–,7.29
COc1ccc(-c2c(O)nc3cc(Cl)cc(Cl)c3c2O)cc1,1.23,0.067,–,–
Cc1ccc(-c2c(O)nc3cc(Cl)cc(Cl)c3c2O)cc1,–,–,0.3,0.55
O=C(O)c1cc(O)c2c(Cl)cc(Cl)cc2n1,–,–,0.04,0.86

# From ChEMBL document CHEMBL1126124, “3-Phenyl-4-hydroxyquinolin-2(1H)-ones: potent and selective antagonists at the strychnine-insensitive glycine site on the N-methyl-D-aspartate receptor complex” (J Med Chem, 1992)
